The values that follow come from ChEMBL document CHEMBL1135821, “Unique overlap in the prerequisites for thrombin inhibition and oral bioavailability resulting in potent oral antithrombotics” (J Med Chem, 2002).

For data set [1], the target named is T1, Prothrombin (Homo sapiens, UniProt P00734). In words: Inhibitory activity against thrombin.
The nature of data set [2]: Half life value in wistar rats. It counts as ADME, organism-based. As to conditions: rat, in vivo. An outline of the steps:
(§1)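 Elimination half-life after IV dosing of cannulated rats (275-325 g) or dogs, at least six EDTA plasma samples. Plasma samples diluted in Tris-NaCl pH 7.4, incubated 2 min with 0.5 U/mL human thrombin, then S-2238 added. ΔOD405 taken between 2 and 22 min and read against a calibration of compound spiked in pooled plasma. Fitted by iterative Simplex procedure.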

The nature of data set [3]: Bioavailability in rat (Wistar). It counts as ADME, organism-based. The settings on record: in vivo. A digest of the protocol: (§2)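 Rats (275-325 g) with jugular cannula placed under methohexital one day earlier; dogs dosed by both routes with at least 2 weeks wash-out. IV and oral gavage in separate rats. At least six blood samples in EDTA. Plasma anti-IIa activity measured with S-2238 against a compound-spiked plasma calibration. %F = PO AUC divided by dose-normalized mean IV AUC ×100, AUC by trapezium rule.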

Data set [4] can be described thus: Half life value determined in dog. It counts as ADME, Canis lupus familiaris. The settings on record: in vivo. A digest of the protocol: as §1
Data set [5] is described as follows: Bioavailability in dog. It counts as ADME, organism-based, Canis lupus familiaris. The settings on record: in vivo. A digest of the protocol: as §2
Data set [6] deals with T1, Prothrombin. Nature of the data set: Antithrombotic potency in the Aortic flow model in rats was reported. It counts as functional. The settings on record: Rattus norvegicus; target entry is the homologue from another species. A digest of the protocol: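 Rats (350-500 g body wt) were weighed. A silk thread (size 4/0, uncoated), knotted twice and protruding 3 mm from a catheter, was introduced via the left common carotid artery and positioned in the aorta. The carotid was clamped and the iliac clamp released. After 10 min of blood circulation, the thread was removed and rinsed, and thrombus weight and length were measured.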

Data set [7] is described as follows: Oral bioavailability. It counts as ADME, organism-based. The settings on record: eutheria, in vivo. An outline of the steps:
as §2

A short description of data set [8]: Half life was reported. It counts as ADME.
A short description of data set [9]: Bioavailability in rat. It counts as ADME, organism-based. As to conditions: in vivo. A digest of the protocol: as §2
Data set [10] can be described thus: Half life value in rat was determined. It counts as ADME, organism-based. The settings on record: in vivo. An outline of the steps:
as §1

A short description of data set [11]: Bioavailability determined in rat. It counts as ADME, organism-based. The settings on record: in vivo. A digest of the protocol:
as §2

Data set [12] in a line: Half life value in dog was determined. The settings on record: in vivo. It counts as ADME, organism-based, Canis lupus familiaris. A digest of the protocol: as §1
The nature of data set [13]: Bioavailability in dog determined. It counts as ADME, organism-based, Canis lupus familiaris. The settings on record: in vivo. A digest of the protocol: as §2
Data set [14] can be described thus: Clearance was reported. As to conditions: in vivo. It counts as ADME, organism-based.

By Ki is commonly meant the dissociation constant of the complex between target and ligand, obtained from inhibition or displacement. `O=C(c1nccs1)[C@H](CCCCO)NC(=O)[C@@H]1CCCN1C(=O)CC(c1ccccc1)c1ccccc1`: the inhibition constant (Ki) on Prothrombin [1] is more than 1000 nM.

The term half-life denotes the time needed for the level to fall by half in the phase considered. A low value points to rapid decline. In general, bioavailability refers to the share of a dose that reaches the circulation, judged against a reference dose that is usually intravenous. Lower therefore signals poor availability. Compound `NCCCC[C@H](NC(=O)[C@@H]1CCCN1C(=O)[C@H](N)CC1CCCCC1)C(=O)c1nccs1` showed a Ki at Prothrombin [1] of 3.5 nM. In data set [2], this compound yielded a half-life of 17 min. Also, in [3], the bioavailability was less than 5%.

Take `NCCCC[C@H](NC(=O)[C@@H]1CCN1C(=O)[C@@H](CC1CCCCC1)NCC(=O)O)C(=O)C(=O)O`: on Prothrombin [1], the Ki was determined as 0.5 nM. Moreover, the half-life in data set [2] turned out to be 21 min; in [4], 42 min. In addition, the bioavailability in data set [3] was found to be 15%; in data set [5], 1%.

`NCCCC[C@H](NC(=O)[C@@H]1CCCN1C(=O)[C@H](CC(=O)O)NS(=O)(=O)Cc1ccccc1)C(=O)C(=O)O` came in with an inhibition constant Ki on Prothrombin [1] of 15 nM.

At Prothrombin [1], `NCCCC[C@H](NC(=O)[C@@H]1C=CCN1C(=O)[C@@H](CC1CCCCC1)NCC(=O)O)C(=O)C(=O)O` came in with a Ki of 0.33 nM. Also, the half-life in data set [2] turned out to be 22 min; in data set [3] it was 32 min. The bioavailability in [3] is 37%; in data set [5] it was 68%.

Compound `NCCCC[C@H](NC(=O)[C@@H]1CCCN1C(=O)[C@@H](CC1CCCCC1)NCC(=O)O)C(=O)c1nccs1` registered an inhibitory constant (Ki) on Prothrombin [1] of 2.6 nM. The ED50 (nM min-1 kg-1) at Prothrombin [6] came to 19. In [7], this compound gave a bioavailability of 23%. The half-life in data set [8] is 23 min.

On to `NCCCC[C@H](NC(=O)CN(C(=O)[C@@H](CC1CCCCC1)NCC(=O)O)C1CCCC1)C(=O)C(=O)O`, for which the inhibitory constant (Ki) at Prothrombin [1] came out at 0.21 nM. In data set [9], the bioavailability was determined as 2%. Further, the half-life in data set [10] turned out to be 18 min.

In turn, `NC(N)=NCCC[C@H](NC(=O)[C@@H]1CCCN1C(=O)[C@@H](N)Cc1ccccc1)C(=O)c1nccs1` displayed a Ki at Prothrombin [1] of 0.3 nM. In data set [7], the bioavailability is less than 5%. The compound further had a half-life in data set [8] of 5 min.

Consider `NCCCC[C@H](NC(=O)[C@@H]1CCCCN1C(=O)[C@@H](CC1CCCCC1)NCC(=O)O)C(=O)C(=O)O`, for which the inhibition constant Ki at Prothrombin [1] was 0.29 nM. This compound came in with a half-life in data set [2] of 5 min. The compound also had a bioavailability in data set [11] of 6%.

As for `NCCCC[C@H](NC(=O)[C@@H]1CC2CCCCC2N1C(=O)[C@@H](CC1CCCCC1)NCC(=O)O)C(=O)C(=O)O` (stereo partly drawn), the Ki on Prothrombin [1] was found to be 0.82 nM. The compound further yielded a bioavailability in data set [9] of 25%. The compound further yielded a half-life in data set [10] of 8 min.

The compound `NCCCC[C@H](NC(=O)CN(C(=O)[C@H](N)CC1CCCCC1)C1CC1)C(=O)c1nccs1` returned an inhibition constant Ki at Prothrombin [1] of 13 nM.

On Prothrombin [1], `NCCCC[C@H](NC(=O)[C@@H]1CCCN1C(=O)CC(c1ccccc1)c1ccccc1)C(=O)c1nccs1` gave a Ki of 204 nM.

Take `NCCCC[C@H](NC(=O)[C@@H]1CCCN1C(=O)[C@H](N)Cc1ccccc1)C(=O)c1nccs1`: on Prothrombin [1], the inhibition constant (Ki) turned out to be 146 nM.

With `COc1ccc2ccc(S(=O)(=O)N[C@@H](CCCCN)C(=O)c3nccs3)cc2c1`, at Prothrombin [1], the Ki was more than 1000 nM.

The compound `CC1(C)CCN(C(=O)[C@@H](CC2CCCCC2)NCC(=O)O)[C@@H]1C(=O)N[C@@H](CCCCN)C(=O)C(=O)O` gave a Ki on Prothrombin [1] of 376 nM.

On to `COc1ccc2ccc(S(=O)(=O)N[C@@H](CCCCN)C(=O)N3CCC(C)CC3)cc2c1`, for which, at Prothrombin [1], the Ki was more than 1000 nM.

On Prothrombin [1], `NC(N)=NCCC[C@@H]1NC(=O)[C@@H]2CCCN2C(=O)[C@@H](NC=O)CNC(=O)/C=C/[C@H](Cc2ccc(O)cc2)NC(=O)[C@@H](Cc2ccccc2)NC(=O)C1=O` [CYCLOTHEONAMIDE A] registered a Ki of 1 nM.

Regarding `NCCCC[C@H](NC(=O)[C@@H]1CCCN1C(=O)[C@@H](CC1CCCCC1)NCC(=O)O)C(=O)c1ncco1`, at Prothrombin [1], affinity was put at a Ki of 0.42 nM. In addition, in data set [7], the bioavailability stood at 28%. The half-life in [8] was less than 5 min.

On to `NCCCC[C@H](NC(=O)[C@@H]1CCCN1C(=O)[C@@H](CC1CCCCC1)NCC(=O)O)C(=O)C(=O)NCCc1ccccc1`, for which the inhibition constant Ki on Prothrombin [1] came to 0.84 nM. The same compound displayed a bioavailability in data set [9] of 23%. The half-life in [10] was 17 min.

Regarding `CC1CNc2c(cccc2S(=O)(=O)N[C@@H](CCCNC(=N)N)C(=O)N2CC[C@@H](C)C[C@@H]2C(=O)O)C1` (stereo partly drawn) [ARGATROBAN], the bioavailability in data set [7] turned out to be 27%.

Take `CCS(=O)(=O)N[C@H](CC1CCCCC1)C(=O)N1CCC[C@H]1C(=O)N[C@@H](CCCCN)C(=O)c1nccs1`: affinity at Prothrombin [1] was put at a Ki of 2 nM.

The compound `NCCCC[C@H](NC(=O)[C@@H]1CCCN1C(=O)[C@H](N)CC1CCCCC1)C(=O)C(=O)O` came in with a Ki on Prothrombin [1] of 0.14 nM. In addition, the bioavailability in [7] stood at 9%. For the same compound, the half-life in data set [8] was 9 min.

For the compound `CC(C)OC(=O)C(=O)[C@H](CCCCN)NC(=O)[C@@H]1CCCN1C(=O)[C@@H](CC1CCCCC1)NCC(=O)O`, the inhibition constant (Ki) on Prothrombin [1] came out at 1.1 nM. The bioavailability is 32% in [9] and 71% in data set [5]. For the same compound, the half-life is 108 min in data set [12] and 58 min in [10].

`NCCCC[C@H](NC(=O)CN(C1CC1)C1Cc2ccccc2C1)C(=O)c1nccs1` had an inhibition constant Ki at Prothrombin [1] of more than 1000 nM.

A word on the clearance: it is the rate of elimination divided by the concentration. Take `NCCCC[C@H](NC(=O)[C@@H]1CCCN1C(=O)[C@@H](CC1CCCCC1)NCC(=O)O)C(=O)C(=O)O`: affinity at Prothrombin [1] was put at a Ki of 0.29 nM. For the same compound, the figures for the bioavailability in data set [13] and in [7] were 24% and 39%, respectively. The half-life in data set [2] is 19 min; in data set [4], 78 min. At Prothrombin [6], this compound displayed an ED50 (nM min-1 kg-1) of 7.5. This compound had a clearance in data set [14] of 0.417 mL/min.

`NCCCC[C@H](NC(=O)[C@@H]1CCCN1C(=O)[C@H](N)Cc1ccccc1)C(=O)C(=O)O` gave a Ki on Prothrombin [1] of 1.4 nM.
